STAT3 act: increases IL-6 driven STAT3 reporter signal | actives 0.91% (n = 190,000) | activation (% of control), % at 5.6 µM | U3A cells, IL-6 STAT3-luciferase reporter, luminescence; 100% = signal with IL-6 EC80 alone;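 active = activation above the screen-wide mean of compound activation plus 3 SD, cut at about 130% in these data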;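 note: 0% = background luminescence of wells with medium and substrate only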
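Assay system – human STAT1-deficient U3A cells with stable STAT3-luciferase reporter · Also added – IL-6 (33 ng/mL) · Schedule – compound 1 h, then IL-6 6 h at 37 °C · Technique – reporter luminescence signal · Evaluation – % activation versus median of IL-6-stimulated wells · Benchmarks – IL-6-only wells as 100% reference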
STAT1 act: increases IFN-gamma driven STAT1 reporter signal; AID 932; actives 2.6% (n = 200,000); activation (% of control), % at 5.5 µM; NIH 3T3 STAT1-luciferase reporter, luminescence; 100% = IFN-gamma alone, no compound;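 active = activation above the screen-wide mean activation plus 3 SD, cut at about 130% in these data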;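 note: raw ratio to IFN-gamma control signal so 100% means no change and 0% no light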
STAT1 inh-1: reduces IFN-gamma driven STAT1 reporter signal | AID 920 | NIH 3T3 STAT1-luciferase reporter, luminescence | actives 0.35% (n = 200,000) | inhibition, % at 5.5 µM;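 active = inhibition above a set limit, the mean inhibition across all tested compounds plus 3 SD, cut at about 34% in these data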;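 note: 0% = IFN-gamma with DMSO and 100% = IFN-gamma with 300 µM nifuroxazide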
STAT3 blocker: STAT3 signaling inhibition | AID 862 | actives 0.89% (n = 190,000) | inhibition, % at 5.5 µM | U3A cells, IL-6 STAT3-luciferase reporter, luminescence; host cell line lacks STAT1;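 active = inhibition above the mean inhibition across all screened compounds plus 3 SD, cut at about 44% in these data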;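 note: 0% = DMSO only wells and 100% = 100 µM nifuroxazide control wells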
NF-kB expr up: compounds increasing NF-kB expression in human neuronal cells; NF-kB reporter expression; hits give high values; actives 1.6% (n = 190,000); fold change at 12.5 µM; in the data active = fold change above about 3.3
APP 5'UTR act: activates APP 5'UTR luciferase reporter; SH-SY5Y APP 5'UTR luciferase reporter, luminescence; zero percent = DMSO vehicle wells; activation, % at 2 µM; AID 1276; actives 1% (n = 190,000);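 active = activation above a set limit, based on mean plus 3 SD of controls, cut at about 140% in these data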
STAT1 inh-2: STAT1 inhibition, confirmation assay | shares compounds with STAT1 inh-1 | NIH 3T3 STAT1-luciferase reporter, IFN-gamma, luminescence | inhibition, % at 5.5 µM | actives 55% (n = 200);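 active = triplicate mean inhibition exceeding the hit cutoff computed for the primary STAT1 screen, cut at about 35% in these data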;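 note: 0% = DMSO with IFN-gamma and 100% = 300 µM nifuroxazide with IFN-gamma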
NFkB inh STAT1ct: counter-screen for STAT1 inhibitors: NF-kappaB inhibition; shares compounds with STAT1 inh-1; HEK293T NF-kB luciferase reporter, TNF-alpha induced, luminescence; inhibition, % at 5.7 µM; actives 30% (n = 200);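 active = inhibition above the mean of solvent-only control wells plus 3 SD of those wells, cut at about 15% in these data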;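 note: 0% = DMSO with TNF-alpha and 100% = MG-132 control with TNF-alpha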
STAT3 inh 2: STAT3 inhibition in STAT1 inhibitor counter-screen; shares compounds with STAT1 inh-1; U3A cells, IL-6 STAT3 luciferase reporter, luminescence; cells lacking STAT1; inhibition, % at 5.7 µM; actives 20% (n = 200); AID 1310;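 active = inhibition above the mean of solvent-only control wells plus 3 SD, set per campaign, cut at about 25% in these data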;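 note: 0% = IL-6 plus DMSO and 100% = IL-6 plus nifuroxazide control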
Starred values were filed as active, the others as inactive; . = no result given. A selection: hits, their analogues and other compounds. The true share with any hit is near 5.1%.

SMILES	STAT3 act	STAT1 act	STAT1 inh-1	STAT3 blocker	NF-kB expr up	APP 5'UTR act	STAT1 inh-2	NFkB inh STAT1ct	STAT3 inh 2
CCN(CC(=O)NCc1ccc(Cl)cc1)C(=O)/C=C/c1cccs1	109	36	68*	-10	0.89	1	8	2	3
Brc1ccc(NCc2cccc3ccccc23)nc1	78	111	-12	30	1.7	-12	.	.	.
CCC(C)(C)NCC(=O)Nc1ccc(OC(F)(F)F)cc1	106	103	-3	-1	1.2	-12	.	.	.
COc1ccc(-c2nnc(SCC(=O)c3cc(C)n(Cc4cccs4)c3C)o2)cc1	104	98	2	-1	1.8	5	.	.	.
O=C1C2C3c4ccccc4C(c4ccccc43)C2C(=O)N1c1nc(-c2ccccc2)cs1 (stereo not drawn)	98	106	-6	9	1.1	-18	.	.	.
COC(=O)c1c(NC(=O)C2C3CCC(O3)C2C(=O)O)sc2c1CCCCCC2 (stereo not drawn)	96	90	11	8	1.3	0	.	.	.
O=C(Nc1cc(C(=O)N2CCCC2)ccc1N1CCCC1)c1ccccc1F	89	53	51*	17	0.66	-2	48*	11	8
O=C(O)c1ccc(N/N=C/c2cc3c(cc2[N+](=O)[O-])OCO3)cc1	73	65	36*	36	0.9	24	65*	45*	15
CC1=NN(c2nc3ccccc3[nH]2)C(=O)/C1=C/N(C)C	78	61	41*	29	0.85	28	-92	-3	-15
COC(=O)C(NC(=O)c1c(C)nn(C)c1Cl)c1ccccc1 (stereo not drawn)	105	95	4	-2	1.1	6	.	.	.
O=C(c1cnc(N2CCN(c3ncccn3)CC2)c2ccccc12)N1CCN(c2ncccn2)CC1	107	101	-1	-6	0.56	-1	.	.	.
COc1cccc(C2c3[nH]c4ccccc4c3CCN2Cc2cnc(C)s2)c1OC (stereo not drawn)	129	45	60*	-27	.	7	15	12	-27
O=C(c1cnn2c(C(F)(F)F)cc(-c3ccccc3)nc12)N1CCCCC1c1cccnc1 (stereo not drawn)	105	99	-1	-4	1.1	-5	.	.	.
O=C(/C=C/c1ccccc1Cl)Nc1ccc2c(c1)C(=O)NC2=O	96	99	1	13	0.99	-2	.	.	.
O=C(Cc1cccc2ccccc12)Nc1nc2ccccc2[nH]1	107	98	2	-10	1	-9	.	.	.
NC(=O)C1(N2CCCCC2)CCN(c2nc(-c3ccc(Br)cc3)cs2)CC1	87	96	5	19	1.2	-5	.	.	.
O=c1cc(CSc2nc3ccccc3c(=O)[nH]2)c2ccc(O)cc2o1	100	35	69*	5	0.5	22	52*	14	1
CCc1ccc(-c2nc(CSCC(=O)NCc3ccco3)c(C)o2)cc1	84	24	83*	28	0.29	-47	75*	37*	23
COc1ccc(-c2cc(C(F)(F)F)nc(S(=O)(=O)CCCC(=O)Nc3cccc(O)c3)n2)cc1OC	102	64	38*	9	1.7	12	39*	-7	-44
Cc1ccccc1NC(=O)C(=Cc1ccc(C(=O)O)cc1)C(=O)Nc1ccccc1C	111	62	41*	-13	0.69	-9	46*	-1	-15
CCOc1ccc(/C=C2/C(=O)N(c3ccc(OC)cc3)C(=S)N2CC(=O)OC)cc1OCC	97	105	-4	6	1.8	-5	.	.	.
COc1cc(C)c(Br)cc1S(=O)(=O)NCc1ccccc1	91	102	-3	16	1.4	15	.	.	.
O=C(CSc1nc(O)cc(=O)n1-c1ccccc1)NCc1ccccc1	91	103	-3	17	1.2	1	.	.	.
CCOC(=O)C(=CNc1cc(C)nn1-c1ccc(C)cc1)C(=O)OCC	90	36	69*	16	0.7	-22	60*	40*	15
COc1cccc(NC(=O)CSc2nnc(-c3cc(C)n(-c4ccccc4)c3C)o2)c1	94	65	40*	15	0.22	38	18	9	-23
SMILES	STAT3 act	STAT1 act	STAT1 inh-1	STAT3 blocker	NF-kB expr up	APP 5'UTR act	STAT1 inh-2	NFkB inh STAT1ct	STAT3 inh 2
CCn1c(=O)c2cc(C(=O)N3CCCC3)sc2c2ccccc21	.	48	56*	.	0.77	25	47*	10	-21
CCOC(=O)c1ccc(NC(=S)N(CCCN2CCCCCC2)Cc2ccco2)cc1	95	103	-3	10	0.97	-8	.	.	.
COc1ccc(-c2cc(C(=O)Nc3ccccc3F)on2)cc1	85	127	-29	24	1.8	25	.	.	.
Oc1cccc(/C=N/Nc2cccc3cccnc23)c1	89	53	49*	15	8.9*	227*	32	-12	-61
COc1ccccc1Nc1nc(-c2c(C)nc3ncccn23)cs1	68	62	39*	40	0.97	-3	36*	5	30*
CCOC(=O)C(=CNc1cc(C)ccc1C)C(=O)OCC	80	67	37*	28	0.73	-8	33	-1	-18
C#Cc1ccc([C@H]2C=C(C(=O)OCC=C)O[C@@H](OCC)[C@@H]2CCCO)cc1	.	49	56*	.	0.99	9	36*	2	-17
COCCNC(=S)NCc1cccs1	107	97	1	-1	1.1	-2	.	.	.
CC(=O)NS(=O)(=O)c1ccc(NC(=O)c2ccccn2)cc1	101	99	2	8	1.2	-9	.	.	.
Cc1ccc(C(=O)Nc2cccc(N(C)S(C)(=O)=O)c2)cc1S(=O)(=O)Nc1ccccc1	86	65	40*	22	0.68	6	34*	7	9
Cc1nn(Cc2ccc(Cl)c(Cl)c2)c(C)c1NC(=O)c1cc(-c2ccc3c(c2)OCO3)on1	89	67	37*	13	0.86	-52	27	8	18
COc1ccc(C(=O)Nc2ccc3c(c2)Cc2ccccc2-3)cc1	103	99	1	4	1.2	-8	.	.	.
CCNc1nc(NC(C)(C)C)nc(N2CCCCC2)n1	94	64	39*	13	1.6	3	24	-6	19
CC(NC(=O)c1cn(C(C)c2ccccc2F)nn1)c1ccncc1 (stereo not drawn)	108	102	-3	-1	1.1	6	.	.	.
O=C1/C(=C\c2cccnc2)CCc2ccccc21	105	98	3	-1	1.6	15	.	.	.
CCCN(CCC)S(=O)(=O)c1ccc(C(=O)N2CCOCC2)cc1	100	93	3	0	1	.	.	.	.
CCN(CC)S(=O)(=O)c1cccc(NC(=O)c2cc3ccccc3o2)c1	94	102	-3	11	0.88	23	.	.	.
